From article PMC10449033 (European journal of inorganic chemistry, 2023)
Read-outs that look alike come from different tables or passages of the source.

Tests used:
[1] = target: T1, mitochondrial calcium uniporter (MCU) (Homo sapiens, UniProt Q8NE86); test: Mitochondrial Ca2+ uptake in intact HeLa cells using Rhod 2-AM; assay type: cell-based; details: 50 μM, 2 h, 37 °C, histamine 100 μM
T1 sequence (Q8NE86 51-351): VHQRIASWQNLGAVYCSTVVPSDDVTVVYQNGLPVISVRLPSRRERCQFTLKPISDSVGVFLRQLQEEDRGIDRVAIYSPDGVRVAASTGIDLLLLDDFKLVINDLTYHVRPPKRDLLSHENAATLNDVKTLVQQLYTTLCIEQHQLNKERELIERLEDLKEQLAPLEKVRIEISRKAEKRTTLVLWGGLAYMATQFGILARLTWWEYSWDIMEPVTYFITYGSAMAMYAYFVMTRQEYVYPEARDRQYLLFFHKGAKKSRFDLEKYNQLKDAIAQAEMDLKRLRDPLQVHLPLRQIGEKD
T1 sequence (Q9H4I9 48-107 partner limits assumed): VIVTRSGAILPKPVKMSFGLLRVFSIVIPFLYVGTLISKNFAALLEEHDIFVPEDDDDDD
In short: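 About 1 × 10^5 HeLa cells left overnight, then exposed to complex (50 μM) in DMEM/10% FBS for 2 h at 37 °C. Loaded with 2 μM Rhod 2-AM in extracellular medium (1 mM CaCl2, 10 mM glucose, BSA, Pluronic F127) for 30 min in the dark at room temperature. Then 30 min dye-free, 15 min at 37 °C. Confocal imaging, ex 561/em 568–712 nm: ~30 s baseline, then histamine (100 μM), frames every 3 s. Per-cell CTCF expressed as F/F0.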

[2] = target: T1, mitochondrial calcium uniporter (MCU); details: read-out: mCa2+ uptake inhibition IC50 HeLa, permeabilized HeLa cells, cited from earlier work
[3] = target: T1, mitochondrial calcium uniporter (MCU); details: read-out: mCa2+ uptake inhibition IC50 HEK293T; permeabilized HEK293T cells; ref [36]; cited from earlier work
[4] = target: T1, mitochondrial calcium uniporter (MCU); test: mCa2+ uptake inhibition in digitonin-permeabilized HEK293T cells; assay type: cell-based
In short: (§1)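 Trypsinised cells permeabilised on ice for 15 min in KCl buffer (HEPES, pH 7.2) with 80 μM digitonin and 1 μM thapsigargin. Resuspended with 1 μM Calcium Green-5N and 2 mM succinate (HeLa 5 × 10^6, HEK293T 1 × 10^7 cells mL−1). Complex equilibrated ~200 s at room temperature, then CaCl2 added (HeLa 10, HEK293T 20 μM). Read ex 488/em 528 every 5 s. Rate from exponential time constant vs untreated; Hill IC50; three biological replicates ± SD.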

HEK293T cells = test: Mitochondrial membrane potential via JC-1 assay, HEK293T cells; assay type: cell-based; details: 50 μM, 24 h
In short: (§2)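 About 1 × 10^5 cells on glass-bottomed dishes, left overnight, then exposed to complex (50 μM) for 24 h at 37 °C. Loaded with 10 μM JC-1 for 30 min in the dark at 37 °C, washed, and imaged in PBS with green (monomer) and red (J-aggregate) filter sets. The positive control was 50 μM CCCP in PBS. Red/green CTCF came from ≥8 cells, normalised to untreated (=1). Three trials ± SD.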

[5] = target: T1, mitochondrial calcium uniporter (MCU); test: mCa2+ uptake inhibition in digitonin-permeabilized HeLa cells; assay type: cell-based; details: for mCa2+ uptake inhibition compared to untreated cells: 25 μM complex, digitonin-permeabilized HeLa cells
In short: as §1

HeLa cells = test: Mitochondrial membrane potential via JC-1 assay, HeLa cells; assay type: cell-based; details: 50 μM, 24 h
In short: as §2

[6] = target: T1, mitochondrial calcium uniporter (MCU); details: ref [35],[37],[39],[36]; cited from earlier work
[7] = Cytotoxicity, MTT assay, HeLa cells; assay type: cell-based; details: human
In short: (§3)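 Cells seeded at ~4000 per well and left overnight, then exposed to a range of complex concentrations in medium for 72 h. MTT was added at 1 mg mL−1 in FBS-free DMEM for 3 h, and formazan was dissolved in 8:1 DMSO/glycine buffer (pH 10) for absorbance. Viability was normalised to untreated cells (100%), with Hill fit for IC50. Three independent trials ± SD.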

[8] = Cytotoxicity, MTT assay, HEK293T cells; assay type: cell-based; details: human
In short: as §3

For `NCCN.NCCN.NCCN.[Co+3]` [[Co(en)3]^3+], the “inhibition of histamine-induced mCa2+ uptake in intact cells” value (shortened to “inhibition … in intact cells”) [1] is given as “cannot”, the IC50 ([2]; ref [36]) is given as 115 ± 13 nM and the IC50 [3] is given as 76 ± 10 nM.
In the case of `CC(CNCCN)(CNCCN)CNCCN.[Co+3]` [Compound 3, [Co(sen)]^3+], the “inhibition … in intact cells” value [1] is reported as “statistically significant decrease in mCa^2+ uptake”, the IC50 [4] is reported as 0.18 ± 0.02 µM and the “depolarization of the mitochondrial membrane potential (JC-1)” value (HEK293T cells) is reported as “did not lead to depolarization”. For the same compound, the IC50 [5] was 0.16 ± 0.02 µM, the “mCa2+ uptake inhibition compared to untreated cells” value [5] was “completely abolish mCa^2+ uptake” and the “depolarization of the mitochondrial membrane potential (JC-1)” value (HeLa cells) was “did not lead to depolarization”.
`CC12CNCCNCC(C(=O)O)(CNCCNC1)C(=O)NCCNC2.[Co+3]` [Compound 6, [Co(CO2H,Mesar)]^2+] showed an IC50 [4] greater than 25 µM and an IC50 [5] greater than 25 µM.
For `O=[N+]([O-])C12CNCCNCC([N+](=O)[O-])(CNCCNC1)CNCCNC2.[Co+3]` [Compound 1, [Co(diNOsar)]^3+], the IC50 [4] was 7.98 ± 0.37 µM and the IC50 [5] was 6.05 ± 0.48 µM.
For `CC12CNCCNCC([N+](=O)[O-])(CNCCNC1)CNCCNC2.[Co+3]` [Compound 4, [Co(MeNOsar)]^3+], the IC50 [4] was 2.73 ± 0.2 µM, the IC50 [5] was 2.91 ± 0.26 µM and the “mCa2+ uptake inhibition compared to untreated cells” value [5] was “comparable to that of 1”.
For Os245, the “inhibition of MCU-mediated mCa2+ uptake in intact HeLa cells” value [6] is given as “able to inhibit” and the IC50 ([2]; ref [39]) is given as 103 ± 30 nM.
For `N.N.N.N.N.N.N.N.[Cl][Ru+3].[N-]=[Ru][Cl]` [Ru265], the “inhibition of MCU-mediated mCa2+ uptake in intact HeLa cells” value [6] is given as “able to inhibit” and the “inhibition … in intact cells” value [1] is given as “significantly diminish mCa^2+ uptake”.
For `N.N.N.N.N.N.N.N.[Cl][Ru+3].[NH]=[Ru][Cl]` [Ru265], the IC50 ([2]; ref [36]) is listed as 3.9 ± 1 nM and the IC50 [3] is listed as 8.6 ± 2.2 nM.
For `NC12CNCCNCC(N)(CNCCNC1)CNCCNC2.[Co+3]` [Compound 2, [Co(diAMsar)]^3+], the IC50 [4] was greater than 25 µM, the viability at 72 h, 1000 µM [7] was 40% and the IC50 [5] was greater than 25 µM. For the same compound, the viability at 72 h, 1000 µM [8] was 40%.
`CCOC(=O)C12CNCCNCC(C)(CNCCNC1)CNCCNC2=O.[Co+3]` [Compound 5, [Co(CO2Et,Mesar)]^2+] showed an IC50 [4] greater than 25 µM and an IC50 [5] greater than 25 µM.
For Os245′, the IC50 ([2]; ref [39]) is listed as 2.3 ± 0.8 nM.
